High-throughput results as filed in PubChem.
UBC13 inh – inhibitors of human UBC13 polyubiquitin chain formation; TR-FRET; inhibition, % at 20 µM; 330,000 tested, 0.47% active; in the data active means inhibition above about 45%, passing the limit was not always enough; inconclusive means no clear call, values can overlap the other calls
ZTA counter – blocks Epstein-Barr virus ZTA, an EBNA-1 counter-screen; P03206; ZTA-DNA binding, fluorescence polarization; inhibition, % at 11 µM; 320,000 tested, 0.15% active; AID 2234; in the data active means inhibition above about 33%
Target sequence (P03206 whole entry, looked up): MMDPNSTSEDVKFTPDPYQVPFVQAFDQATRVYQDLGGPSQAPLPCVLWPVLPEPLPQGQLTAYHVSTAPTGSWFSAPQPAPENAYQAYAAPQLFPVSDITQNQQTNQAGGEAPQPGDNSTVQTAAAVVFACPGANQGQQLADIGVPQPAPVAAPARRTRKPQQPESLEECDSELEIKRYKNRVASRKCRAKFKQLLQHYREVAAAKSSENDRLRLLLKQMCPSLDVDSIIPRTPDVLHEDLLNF
PfM18AAP inh – blocks P. falciparum M18 aspartyl aminopeptidase; recombinant PfM18AAP, H-Glu-NHMec fluorogenic cleavage; inhibition, % at 7.35 µM; 290,000 tested, 1.2% active; AID 1822;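 active means inhibition above the campaign mean inhibition over all tested compounds plus 3 SD, cut at about 28% in these data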
PfGluPho inh – PfG6PD (Plasmodium falciparum) enzyme inhibition. AID 504690. 350,000 tested, 0.78% active. PfGluPho enzyme, NADPH resazurin-diaphorase fluorescence. inhibition, % at 20 µM;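 active means inhibition reaching at least a set limit at 20 µM in the primary screen, cut at about 59% in these data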
Apaf-1 inh – human Apaf-1 inhibition | inhibition, % at 20 µM | AID 489030 | reconstituted apoptosome caspase-3 activity, DEVD-Rh110 fluorescence | 330,000 tested, 0.71% active | O14727; active means inhibition of at least 40% at 20 µM
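Material: reconstituted apoptosome with Apaf-1, cytochrome c, caspase-9, procaspase-3, dATP. Technique: Rh110 fluorescence intensity. Buffer or medium: pH 7.5 Hepes buffer with CHAPS, BSA, DTT. Times: 30 min plus 50 min, RT.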
EBNA-1 inhibitor – blocks EBNA-1 binding to DNA. 300,000 tested, 0.34% active. EBNA-1 DNA binding, fluorescence polarization. inhibition, % at 14.8 µM; in the data active means inhibition above about 28%
Casp3 counter – inhibits human caspase-3 in UBC13 counter-screen; shares compounds with UBC13 inh; Recombinant caspase-3, Caspase-Glo 3/7 luminescence, 60 min; inhibition, % at 20 µM; 1,400 tested, 4% active; AID 488856;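 active means mean inhibition across replicates above about 26%, limit read from the data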
Target sequence (P42574 whole entry, looked up): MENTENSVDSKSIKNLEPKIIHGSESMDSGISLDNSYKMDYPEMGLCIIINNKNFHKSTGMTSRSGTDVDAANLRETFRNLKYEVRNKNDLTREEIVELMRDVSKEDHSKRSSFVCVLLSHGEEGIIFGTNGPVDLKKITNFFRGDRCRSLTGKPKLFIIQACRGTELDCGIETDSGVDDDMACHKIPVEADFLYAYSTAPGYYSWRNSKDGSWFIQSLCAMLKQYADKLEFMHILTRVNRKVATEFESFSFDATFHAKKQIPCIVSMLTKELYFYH
UBC13 conf – confirmation of human UBC13 polyubiquitin inhibitors. shares compounds with UBC13 inh. UBC13 polyubiquitination, TR-FRET, biochemical. inhibition, % at 10 µM. 1,400 tested, 68% active. AID 488859; in the data active means inhibition above about 45%; inconclusive means no clear call, values can overlap the other calls
A number is an active result; 0 = inactive; ? = inconclusive; - = no result shown. This is a sample that favours compounds with a hit; in the whole collection about 2.9% have one here.

SMILES	UBC13 inh	ZTA counter	PfM18AAP inh	PfGluPho inh	Apaf-1 inh	EBNA-1 inhibitor	Casp3 counter	UBC13 conf
CCCS(=O)(=O)c1ncc(Cl)c(C(=O)Nc2ccc(S(=O)(=O)Nc3ncccn3)cc2)n1	53.4	0	0	0	0	0	0	50.2
O=C(O)c1cc(NC(=O)c2ccc(Cl)c([N+](=O)[O-])c2)cc(C(=O)O)c1	0	0	0	0	0	0	-	-
Cn1c2ccc(Cl)cc2c2nc3ccccc3nc21	49	0	0	0	0	0	0	0
O=C1CN(C(=O)COC(=O)c2ccccc2NCc2ccco2)c2ccccc2N1	0	0	0	0	0	0	-	-
O=C(N/N=C/c1cccc(Oc2ccccc2)c1)c1cccc(Br)c1	0	0	0	0	0	0	-	-
CCOc1ccc(C(=O)N/N=C/c2ccc(-c3ccc(S(=O)(=O)Nc4ncccn4)cc3)o2)cc1	0	0	0	0	0	0	-	-
Cc1ccc(CNC(=O)c2c(-c3ccccc3)sc3ccccc23)o1	0	-	-	0	0	-	-	-
COCCC(=O)N1CCC(Oc2ccc(C(=O)NC3CCOC(C)(C)C3)cc2)CC1 (stereo unspecified)	0	0	0	0	0	0	-	-
N#Cc1nc(-c2cccc3ccccc23)oc1NCCN1CCCCC1	71.2	0	0	0	0	0	0	91.4
CCOc1ccc2oc(C(=O)Nc3nccs3)c(C)c2c1	0	-	-	0	0	-	-	-
CCCCn1nc(C(=O)N(C)Cc2nc3ccccc3c(=O)[nH]2)c2ccccc2c1=O	-	-	-	0	-	-	-	-
O=C(Nc1nnc(S(=O)(=O)N2CCCCCC2)s1)c1ccccc1Br	0	0	0	0	0	0	-	-
C#CCOCCOCCOCCNc1nc(N2CCN(C(=O)[C@H](CCCCN)n3cc([C@@H](N)CC(C)C)nn3)CC2)nc(N2CCN(C(=O)[C@H](CCCCN)n3cc([C@@H](N)CC(C)C)nn3)CC2)n1	77.2	0	0	0	0	0	0	84.1
O=C1Nc2cc(C(=O)NCCCN3CCOCC3)ccc2S/C1=C/c1cccc(Cl)c1	56.7	0	0	0	0	0	0	72.2
COc1cc(C(=O)O)ccc1OC(C)=O	0	0	0	0	0	0	-	-
CCCc1nnc(NC(=O)c2nc(S(=O)(=O)Cc3ccc(C)cc3)ncc2Cl)s1	59.1	0	0	0	0	0	0	53.8
CCN(CC(=O)NC(C)(C)C)C(=O)C(c1ccccc1)c1ccccc1	0	0	0	0	0	0	-	-
COc1ccc(/C=C2/Sc3ccc(C(=O)NCCN4CCCCCC4)cc3NC2=O)cc1	67.2	0	0	0	49.0	0	0	86.2
CCOc1ccc(C(=O)NC(=S)Nc2ccc(NC(=O)CC)cc2)cc1[N+](=O)[O-]	0	0	0	0	0	0	-	-
C#CCNC(=O)/C=C/c1ccc(OC)cc1	0	0	0	0	0	0	-	-
CCCCN(C(=O)CC1CCCCC1)c1c(N)n(CCCC)c(=O)[nH]c1=O	-	-	-	0	-	-	-	-
Cc1ccc(C)c(S(=O)(=O)N2CCN(C(=O)Cn3[nH]c(=O)c4ccccc4c3=O)CC2)c1	0	0	-	0	0	0	-	-
CC1=CC(C)(C)n2c(O)c(N=NC(N)=S)c3cccc1c32	76	0	0	0	0	0	0	94
COc1ccccc1NC(=O)c1cc(S(=O)(=O)NCc2ccccc2)ccc1F	63	0	0	0	0	0	0	75
C#CCOCCOCCOCCNc1nc(N2CCN(C(=O)C(Cc3ccc(O)cc3)n3cc(C(N)C(C)CC)nn3)CC2)nc(N2CCN(C(=O)C(Cc3ccc(O)cc3)n3cc(C(N)C(C)CC)nn3)CC2)n1 (stereo unspecified)	49.2	0	0	0	0	0	0	0
SMILES	UBC13 inh	ZTA counter	PfM18AAP inh	PfGluPho inh	Apaf-1 inh	EBNA-1 inhibitor	Casp3 counter	UBC13 conf
COCCC(=O)N1CCC(Oc2ccc(C(=O)NCCC3=CCCCC3)cc2)CC1	0	0	0	0	0	0	-	-
O=C(O)CCSSCCC(=O)O	0	0	-	0	0	-	-	-
Cn1c(COc2ccccc2)nnc1SCC(=O)Nc1nnc(C2CC2)s1	-	-	-	0	-	-	-	-
Cc1cc(C)c2nc(-c3ccccn3)cc(C(=O)n3cccn3)c2c1	45.3	0	0	0	0	0	0	0
O=c1[nH]cc(N(CCO)CCO)c(=O)[nH]1	0	0	0	0	0	0	-	-
O=C(CSC1=NS(=O)(=O)c2ccccc21)Nc1ccccc1	47.4	0	0	0	0	0	0	0
COc1cc2sc(-c3ccc(S(C)(=O)=O)cc3)c(C(=O)NCc3ccc(C)o3)c2cc1OC	46.4	-	-	0	0	-	0	0
COc1ccc(N2CCN(C(=S)Nc3cc(C)cc(C)c3)CC2)cc1	0	0	0	0	0	0	-	-
CC(=O)Nc1ccc(NC(=O)CSc2ncc(C(=O)Nc3ccc(Cl)cc3)c(=O)n2C)cc1	55.3	0	-	0	0	0	97.1	0
Cc1cccn2c(=O)c(C=O)c(N3CCCCCC3)nc12	55.3	0	0	0	0	0	0	64.0
C[C@]12CCC3C(CC[C@H]4CCCC[C@]34C)C1CC[C@@]2(O)CNCCO (stereo partly specified)	64	-	0	0	0	-	0	0
COc1cccc(-c2c(-c3cc(OC)cc(OC)c3)n(C)c3ccc(-c4ccc(OC)nc4)cc23)c1	46.4	0	-	0	0	-	0	?
COc1cc2sc(-c3ccc(S(C)(=O)=O)cc3)c(C(=O)NCCCCO)c2cc1OC	46.1	-	-	0	0	-	0	0
COc1ccc(C(=O)NCC2OCCc3ccccc32)cc1 (stereo unspecified)	0	0	0	0	0	0	-	-
Cc1cccc(C(=O)Oc2ccc(/C=N/NC(=O)Cc3ccc([N+](=O)[O-])cc3)cc2)c1	86	0	0	0	0	0	0	61
C#CCOCCOCCOCCNc1nc(N2CCN(C(=O)[C@H](CCCCN)n3cc([C@@H](N)C(C)CC)nn3)CC2)nc(N2CCN(C(=O)[C@H](Cc3ccc(O)cc3)n3cc([C@@H](N)CC(C)C)nn3)CC2)n1 (stereo partly specified)	57.4	0	0	0	0	0	0	0
O=C(c1ccccc1)c1ccc(N2CCOCC2)cc1	-	-	-	0	-	-	-	-
Nc1ccc(N2CCN(c3ccc(F)cc3)CC2)cc1	0	0	0	0	0	0	-	-
O=C(NCCCN1CCOCC1)c1cc2c([nH]c3ccccc32)c(-c2cccc(Br)c2)n1	51	0	0	0	0	0	0	0
Cn1c2ccc(F)cc2c2nc3ccccc3nc21	51	0	0	0	0	0	0	0
CCCCN(C(=O)c1cccc(N2C(=O)c3ccccc3C2=O)c1)c1c(N)n(CC(C)C)c(=O)[nH]c1=O	0	0	-	0	0	-	-	-
COc1ccc(-c2c(-c3cc(OC)cc(OC)c3)n(C)c3ccc(Br)cc23)cc1	48.5	0	-	0	0	-	0	0
